Experimental data: ChEMBL document CHEMBL1221192, “Using substrate engineering to harness enzymatic promiscuity and expand biological catalysis” (Nat Chem Biol, 2006)

Experiments:
LACTOSE, ANHYDROUS [1] = experiment: (§1) Activity at Neisseria meningitidis lgtC by UV-VIS spectroscopy
Procedure, shortened: (§2)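 Continuous coupled assay: UDP release from LgtC-catalysed galactose transfer (UDP-Gal donor) coupled to NADH oxidation, followed at 340 nm (ε = 6.22 mM–1cm–1) in a temperature-controlled spectrophotometer. Initial rates were fitted directly to obtain kinetic parameters (kcat, Km, kcat/Km).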

[2] = substrate: O=C(OC[C@H]1O[C@@H](O)[C@@H](O)[C@@H](O)[C@@H]1O)c1ccccc1; experiment: as §1; procedure, shortened: as §2
[3] = substrate: OC[C@H]1O[C@@H](O[C@H]2[C@H](O)[C@@H](O)[C@H](OCc3ccccc3)O[C@@H]2CO)[C@H](O)[C@@H](O)[C@@H]1O; experiment: as §1; procedure, shortened: as §2
[4] = substrate: O[C@@H]1[C@@H](O)[C@H](OCc2ccccc2)OC[C@H]1O; experiment: as §1; procedure, shortened: as §2
[5] = substrate: CCCCCCCCO[C@@H]1OC[C@@H](O)[C@H](O)[C@H]1O; experiment: (§3) Ratio of Kcat to Km for Neisseria meningitidis lgtC; procedure, shortened: as §2
[6] = substrate: CCCCCCCCO[C@@H]1O[C@H](CO)[C@@H](O)[C@H](O)[C@H]1O; experiment: as §3; procedure, shortened: as §2
[7] = substrate: CCCCCCCCO[C@@H]1O[C@H](CO)[C@H](O)[C@H](O)[C@H]1O; experiment: as §3; procedure, shortened: as §2
LACTOSE, ANHYDROUS [8] = experiment: as §3; procedure, shortened: as §2
[9] = substrate: O=C(OC[C@H]1O[C@@H](O)[C@@H](O)[C@@H](O)[C@@H]1O)c1ccccc1; experiment: as §3; procedure, shortened: as §2
[10] = substrate: O=C(O[C@@H]1CO[C@@H](O)[C@H](O)[C@H]1O)c1ccccc1; experiment: as §3; procedure, shortened: as §2
[11] = substrate: O=C[C@H](O)[C@@H](O)[C@@H](O)[C@H](O)CO; experiment: as §3; procedure, shortened: as §2
[12] = substrate: O=C[C@H](O)[C@@H](O)[C@H](O)CO; experiment: as §3; procedure, shortened: as §2
[13] = substrate: OC1OC[C@@H](O)[C@@H](O)[C@@H]1O; experiment: as §3; procedure, shortened: as §2
[14] = substrate: OC[C@H]1OC(O)[C@@H](O)[C@@H](O)[C@@H]1O; experiment: as §3; procedure, shortened: as §2
[15] = substrate: OC[C@H]1OC(O)[C@H](O)[C@@H](O)[C@@H]1O; experiment: as §3; procedure, shortened: as §2
[16] = substrate: OC[C@H]1OC(O)[C@H](O)[C@H](O)[C@@H]1O; experiment: as §3; procedure, shortened: as §2
[17] = substrate: OC[C@H]1O[C@@H](O[C@H]2[C@H](O)[C@@H](O)[C@H](OCc3ccccc3)O[C@@H]2CO)[C@H](O)[C@@H](O)[C@@H]1O; experiment: as §3; procedure, shortened: as §2
[18] = substrate: O[C@@H]1[C@@H](O)[C@H](OCc2ccccc2)OC[C@H]1O; experiment: as §3; procedure, shortened: as §2
[19] = substrate: O[C@@H]1[C@H](O)[C@@H](O)OC[C@H]1O; experiment: as §3; procedure, shortened: as §2
[20] = substrate: O[C@H]1[C@H](O)[C@@H](O)[C@H](O)[C@@H](O)[C@H]1O; experiment: as §3; procedure, shortened: as §2

B1: Alpha 1,4 galactosyltransferase (Neisseria meningitidis), Q8KHJ3 (protein)
chain: MDIVFAADDNYAAYLCVAAKSVEAAHPDTEIRFHVLDAGISEANRAAVAANLRGGGNIRFIDVNPEDFAGFPLNIRHISITTYARLKLGEYIADCDKVLYLDIDVLVRDSLKPLWDTDLGDNWLGACIDLFVERQNAYKQKIGMADGEYYFNAGVLLINLKKWRQHDIFKMACEWVEQYKDVMQYQDQDILNGLFKGGVCYANSRFNFMPTNDAFMANRFASRHTDPLYRDRTYTAMPVAVSHYCGPAKPWHRDCTAWGAERFTELAGSLTSVPEEWRGKLAVPHRVFPTKRMLQRWRRKLSARFLRKIY
LACTOSE, ANHYDROUS [1]
  Km: 40 mM
  kcat: 160 s⁻¹
[2]
  Km: 30 mM
  kcat: 2.5 s⁻¹
[3]
  Km: 35 mM
  kcat: 1 s⁻¹
[4]
  Km: 15 mM
  kcat: 10 s⁻¹
[5]
  kcat/Km: 367 M⁻¹ s⁻¹
[6]
  kcat/Km: 23.3 M⁻¹ s⁻¹
[7]
  kcat/Km: 63.3 M⁻¹ s⁻¹
LACTOSE, ANHYDROUS [8]
  kcat/Km: 4000 M⁻¹ s⁻¹
[9]
  kcat/Km: 83.3 M⁻¹ s⁻¹
[10]
  kcat/Km: 200 M⁻¹ s⁻¹
[11]
  kcat/Km: 5 M⁻¹ s⁻¹
[12]
  kcat/Km: 30 M⁻¹ s⁻¹
[13]
  kcat/Km: 1.67 M⁻¹ s⁻¹
[14]
  kcat/Km: 5 M⁻¹ s⁻¹
[15]
  kcat/Km: 3.33 M⁻¹ s⁻¹
[16]
  kcat/Km: 0.833 M⁻¹ s⁻¹
[17]
  kcat/Km: 28.3 M⁻¹ s⁻¹
[18]
  kcat/Km: 667 M⁻¹ s⁻¹
[19]
  kcat/Km: 5 M⁻¹ s⁻¹
[20]
  kcat/Km: 3.33 M⁻¹ s⁻¹
